In ChEMBL document CHEMBL1681775, “Design of a novel pyrrolidine scaffold utilized in the discovery of potent and selective human β3 adrenergic receptor agonists” (Bioorg Med Chem Lett, 2011):
Values after ≈ are worked out from the molar mass of the structure shown.

Experiments:
[1] = molecular target: T1, Beta-3 adrenergic receptor (Homo sapiens, UniProt P13945); assay: Agonist activity at human beta3 adrenergic receptor; format: functional
Target sequence in this assay (P13945 whole entry): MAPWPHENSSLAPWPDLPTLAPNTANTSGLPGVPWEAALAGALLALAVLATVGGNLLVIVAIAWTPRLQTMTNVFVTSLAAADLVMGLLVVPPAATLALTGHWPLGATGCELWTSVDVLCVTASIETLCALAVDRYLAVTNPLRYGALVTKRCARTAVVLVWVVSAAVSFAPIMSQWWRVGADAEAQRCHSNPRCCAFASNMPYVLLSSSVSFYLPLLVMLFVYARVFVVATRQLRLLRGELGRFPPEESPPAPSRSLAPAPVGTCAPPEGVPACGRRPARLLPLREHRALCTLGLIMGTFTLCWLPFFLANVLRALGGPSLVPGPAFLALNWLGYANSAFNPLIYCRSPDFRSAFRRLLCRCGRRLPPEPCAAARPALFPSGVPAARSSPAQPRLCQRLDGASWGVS

[2] = molecular target: T1, Beta-3 adrenergic receptor; assay: Agonist activity at human beta3 adrenergic receptor relative to control; format: functional
Target sequence in this assay (P13945 whole entry, looked up): as the sequence (P13945 whole entry) above

[3] = molecular target: T2, Beta-1 adrenergic receptor (Homo sapiens, UniProt P08588); assay: Agonist activity at human beta1 adrenergic receptor; format: functional
[4] = molecular target: T3, Beta-2 adrenergic receptor (Homo sapiens, UniProt P07550); assay: Agonist activity at human beta2 adrenergic receptor; format: functional
[5] = Mutagenic activity in Salmonella Typhimurium assessed as 2 fold increase of revertants at 30 to 600 ug/plate by AMES test relative to control in presence of S9 fraction; format: toxicity; conditions: salmonella enterica subsp. enterica serovar typhimurium, in the assay text read “30 to 6000 ug/plate” for “30 to 600 ug/plate”
Procedure, shortened: (§1)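 Ames microbial mutagenesis assay in bacterial strains, run with and without S-9 metabolic activation. A positive response was defined as a 2-fold or greater increase in revertants over the control.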

[6] = Mutagenic activity in Salmonella Typhimurium assessed as 2 fold increase of revertants at 30 to 600 ug/plate by AMES test relative to control in absence of S9 fraction; format: toxicity; conditions: salmonella enterica subsp. enterica serovar typhimurium, in the assay text read “30 to 6000 ug/plate” for “30 to 600 ug/plate”; procedure, shortened: as §1
[7] = Half life in iv dosed rat; format: ADME, organism-based; conditions: in vivo
[8] = Volume of distribution in rat; format: ADME, organism-based; conditions: in vivo
[9] = system: Canis familiaris; assay: (§2) Half life in iv dosed dog; format: ADME, organism-based, Canis lupus familiaris; conditions: in vivo
[10] = Volume of distribution in dog; format: ADME, organism-based, Canis lupus familiaris; conditions: in vivo
[11] = Volume of distribution in rhesus monkey; format: ADME, organism-based, Macaca mulatta; conditions: in vivo
[12] = species on record: Homo sapiens; assay: Selectivity ratio of human beta3 adrenergic receptor to human beta1 adrenergic receptor
[13] = species on record: Homo sapiens; assay: Selectivity ratio of human beta3 adrenergic receptor to human beta2 adrenergic receptor
[14] = molecular target: Cytochrome P450 3A4 (Homo sapiens, UniProt P08684); assay: Inhibition of CYP3A4; format: ADME
[15] = molecular target: Cytochrome P450 2D6 (Homo sapiens, UniProt P10635); assay: Inhibition of CYP2D6; format: ADME
[16] = Oral bioavailability rat; format: ADME, organism-based; conditions: in vivo
[17] = Plasma clearance in iv dosed dog; format: ADME, organism-based, Canis lupus familiaris
[18] = as §2; format: ADME, organism-based, Canis lupus familiaris; conditions: in vivo
[19] = Oral bioavailability in dog; format: ADME, organism-based, Canis lupus familiaris; conditions: in vivo
[20] = Plasma clearance in iv dosed rhesus monkey; format: ADME, organism-based, Macaca mulatta
[21] = Half life in iv dosed rhesus monkey; format: ADME, organism-based, Macaca mulatta; conditions: in vivo
[22] = Oral bioavailability in rhesus monkey; format: ADME, organism-based, Macaca mulatta; conditions: in vivo
[23] = molecular target: Cytochrome P450 2C9 (Homo sapiens, UniProt P11712); assay: Inhibition of CYP2C9; format: ADME
[24] = molecular target: T4, Cytochrome P450 2C8 (Homo sapiens, UniProt P10632); assay: Inhibition of CYP2C8; format: ADME
T4 sequence (P10632 whole entry): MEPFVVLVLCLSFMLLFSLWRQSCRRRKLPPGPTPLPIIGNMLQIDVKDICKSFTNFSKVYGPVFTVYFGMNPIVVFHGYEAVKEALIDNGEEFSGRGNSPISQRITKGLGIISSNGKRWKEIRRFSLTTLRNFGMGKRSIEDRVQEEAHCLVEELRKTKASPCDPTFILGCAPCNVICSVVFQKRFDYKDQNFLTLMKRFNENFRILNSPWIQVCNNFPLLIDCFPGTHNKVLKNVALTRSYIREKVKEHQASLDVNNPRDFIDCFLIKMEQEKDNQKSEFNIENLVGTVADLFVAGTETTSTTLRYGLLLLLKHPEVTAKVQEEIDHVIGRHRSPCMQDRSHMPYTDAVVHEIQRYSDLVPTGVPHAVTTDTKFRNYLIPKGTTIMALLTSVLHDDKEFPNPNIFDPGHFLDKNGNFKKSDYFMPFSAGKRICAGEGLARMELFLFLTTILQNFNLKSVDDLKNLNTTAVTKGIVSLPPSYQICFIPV

[25] = Solubility of the compound at pH < 5.2; format: physicochemical
[26] = Solubility of the compound at pH 7.4; format: physicochemical; conditions: buffer
[27] = molecular target: Nav1.5 (Homo sapiens, UniProt Q14524); assay: Inhibition of human Nav1.5 at 30 uM
[28] = molecular target: Voltage-gated inwardly rectifying potassium channel KCNH2 (Homo sapiens, UniProt Q12809); assay: Inhibition of human ERG
[29] = Metabolic stability in dog liver microsomes assessed as compound remaining after 45 mins; format: ADME, Canis lupus familiaris, Microsome; conditions: read-out: Stability
[30] = Metabolic stability in human liver microsomes assessed as compound remaining after 45 mins; format: ADME, Microsome; conditions: read-out: Stability
[31] = Metabolic stability in rat liver microsomes assessed as compound remaining after 45 mins; format: ADME, Microsome; conditions: read-out: Stability
[32] = Metabolic stability in rhesus monkey liver microsomes assessed as compound remaining after 45 mins; format: ADME, Macaca mulatta, Microsome; conditions: read-out: Stability
[33] = Mutagenic activity in Salmonella Typhimurium by AMES test in presence of S9 fraction; format: toxicity; conditions: salmonella enterica subsp. enterica serovar typhimurium, in the assay text read “5-fluorouracil forward mutation assay” for “AMES test”
[34] = molecular target: T2, Beta-1 adrenergic receptor; assay: Binding affinity to human beta1 adrenergic receptor
[35] = molecular target: T3, Beta-2 adrenergic receptor; assay: Binding affinity to human beta2 adrenergic receptor

Cytochrome P450 2D6, sequence (P10635 whole entry): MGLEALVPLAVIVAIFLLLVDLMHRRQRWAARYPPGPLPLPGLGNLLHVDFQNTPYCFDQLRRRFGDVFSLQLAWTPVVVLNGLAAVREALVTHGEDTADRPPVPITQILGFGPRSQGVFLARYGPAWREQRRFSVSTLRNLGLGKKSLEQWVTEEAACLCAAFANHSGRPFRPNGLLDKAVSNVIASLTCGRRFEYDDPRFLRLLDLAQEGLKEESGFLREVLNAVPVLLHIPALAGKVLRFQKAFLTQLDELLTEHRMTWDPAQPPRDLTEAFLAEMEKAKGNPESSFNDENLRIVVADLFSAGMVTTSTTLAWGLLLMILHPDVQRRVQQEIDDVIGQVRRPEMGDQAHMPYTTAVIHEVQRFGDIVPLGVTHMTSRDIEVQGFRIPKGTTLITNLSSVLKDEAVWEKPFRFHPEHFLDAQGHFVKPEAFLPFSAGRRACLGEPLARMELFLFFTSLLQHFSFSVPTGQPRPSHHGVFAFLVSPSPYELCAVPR
T2 sequence (P08588 whole entry): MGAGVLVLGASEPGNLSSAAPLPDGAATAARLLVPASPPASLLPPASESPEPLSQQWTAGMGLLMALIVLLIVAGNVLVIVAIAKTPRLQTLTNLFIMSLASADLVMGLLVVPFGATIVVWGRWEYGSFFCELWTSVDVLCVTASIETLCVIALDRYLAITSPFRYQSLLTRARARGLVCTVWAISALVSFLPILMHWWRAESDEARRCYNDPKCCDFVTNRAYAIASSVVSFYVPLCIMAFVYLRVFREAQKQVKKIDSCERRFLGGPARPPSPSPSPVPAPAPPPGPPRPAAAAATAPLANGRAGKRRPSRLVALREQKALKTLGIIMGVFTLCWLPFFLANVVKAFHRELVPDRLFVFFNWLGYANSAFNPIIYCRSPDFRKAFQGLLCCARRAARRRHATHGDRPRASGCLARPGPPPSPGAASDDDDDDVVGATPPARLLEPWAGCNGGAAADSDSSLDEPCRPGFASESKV
Cytochrome P450 3A4, sequence (P08684 whole entry): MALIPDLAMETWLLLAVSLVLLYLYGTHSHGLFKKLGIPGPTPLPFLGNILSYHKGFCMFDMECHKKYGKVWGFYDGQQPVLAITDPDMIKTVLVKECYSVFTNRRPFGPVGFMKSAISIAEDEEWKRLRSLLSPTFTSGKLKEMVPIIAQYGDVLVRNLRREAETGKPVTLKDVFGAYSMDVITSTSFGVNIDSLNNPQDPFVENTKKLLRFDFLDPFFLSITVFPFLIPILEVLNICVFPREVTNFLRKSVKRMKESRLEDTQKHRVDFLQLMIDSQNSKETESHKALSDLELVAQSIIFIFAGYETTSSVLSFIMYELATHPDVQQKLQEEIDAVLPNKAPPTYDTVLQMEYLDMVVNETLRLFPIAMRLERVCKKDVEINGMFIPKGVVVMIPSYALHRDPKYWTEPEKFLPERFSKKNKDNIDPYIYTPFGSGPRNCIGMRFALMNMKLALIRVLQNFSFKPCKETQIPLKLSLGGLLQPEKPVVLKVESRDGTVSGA
T3 sequence (P07550 whole entry): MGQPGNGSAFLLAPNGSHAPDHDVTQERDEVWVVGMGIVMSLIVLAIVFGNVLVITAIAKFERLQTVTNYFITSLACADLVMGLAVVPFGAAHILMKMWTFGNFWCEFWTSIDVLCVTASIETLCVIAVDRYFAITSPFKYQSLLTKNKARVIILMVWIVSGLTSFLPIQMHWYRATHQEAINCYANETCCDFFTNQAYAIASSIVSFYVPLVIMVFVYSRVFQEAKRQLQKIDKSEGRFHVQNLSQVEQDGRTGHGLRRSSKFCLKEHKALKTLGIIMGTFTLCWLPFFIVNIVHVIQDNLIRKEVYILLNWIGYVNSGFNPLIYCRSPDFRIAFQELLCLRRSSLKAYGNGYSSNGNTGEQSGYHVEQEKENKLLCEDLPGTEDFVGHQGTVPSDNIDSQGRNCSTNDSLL
Nav1.5, sequence (Q14524 whole entry): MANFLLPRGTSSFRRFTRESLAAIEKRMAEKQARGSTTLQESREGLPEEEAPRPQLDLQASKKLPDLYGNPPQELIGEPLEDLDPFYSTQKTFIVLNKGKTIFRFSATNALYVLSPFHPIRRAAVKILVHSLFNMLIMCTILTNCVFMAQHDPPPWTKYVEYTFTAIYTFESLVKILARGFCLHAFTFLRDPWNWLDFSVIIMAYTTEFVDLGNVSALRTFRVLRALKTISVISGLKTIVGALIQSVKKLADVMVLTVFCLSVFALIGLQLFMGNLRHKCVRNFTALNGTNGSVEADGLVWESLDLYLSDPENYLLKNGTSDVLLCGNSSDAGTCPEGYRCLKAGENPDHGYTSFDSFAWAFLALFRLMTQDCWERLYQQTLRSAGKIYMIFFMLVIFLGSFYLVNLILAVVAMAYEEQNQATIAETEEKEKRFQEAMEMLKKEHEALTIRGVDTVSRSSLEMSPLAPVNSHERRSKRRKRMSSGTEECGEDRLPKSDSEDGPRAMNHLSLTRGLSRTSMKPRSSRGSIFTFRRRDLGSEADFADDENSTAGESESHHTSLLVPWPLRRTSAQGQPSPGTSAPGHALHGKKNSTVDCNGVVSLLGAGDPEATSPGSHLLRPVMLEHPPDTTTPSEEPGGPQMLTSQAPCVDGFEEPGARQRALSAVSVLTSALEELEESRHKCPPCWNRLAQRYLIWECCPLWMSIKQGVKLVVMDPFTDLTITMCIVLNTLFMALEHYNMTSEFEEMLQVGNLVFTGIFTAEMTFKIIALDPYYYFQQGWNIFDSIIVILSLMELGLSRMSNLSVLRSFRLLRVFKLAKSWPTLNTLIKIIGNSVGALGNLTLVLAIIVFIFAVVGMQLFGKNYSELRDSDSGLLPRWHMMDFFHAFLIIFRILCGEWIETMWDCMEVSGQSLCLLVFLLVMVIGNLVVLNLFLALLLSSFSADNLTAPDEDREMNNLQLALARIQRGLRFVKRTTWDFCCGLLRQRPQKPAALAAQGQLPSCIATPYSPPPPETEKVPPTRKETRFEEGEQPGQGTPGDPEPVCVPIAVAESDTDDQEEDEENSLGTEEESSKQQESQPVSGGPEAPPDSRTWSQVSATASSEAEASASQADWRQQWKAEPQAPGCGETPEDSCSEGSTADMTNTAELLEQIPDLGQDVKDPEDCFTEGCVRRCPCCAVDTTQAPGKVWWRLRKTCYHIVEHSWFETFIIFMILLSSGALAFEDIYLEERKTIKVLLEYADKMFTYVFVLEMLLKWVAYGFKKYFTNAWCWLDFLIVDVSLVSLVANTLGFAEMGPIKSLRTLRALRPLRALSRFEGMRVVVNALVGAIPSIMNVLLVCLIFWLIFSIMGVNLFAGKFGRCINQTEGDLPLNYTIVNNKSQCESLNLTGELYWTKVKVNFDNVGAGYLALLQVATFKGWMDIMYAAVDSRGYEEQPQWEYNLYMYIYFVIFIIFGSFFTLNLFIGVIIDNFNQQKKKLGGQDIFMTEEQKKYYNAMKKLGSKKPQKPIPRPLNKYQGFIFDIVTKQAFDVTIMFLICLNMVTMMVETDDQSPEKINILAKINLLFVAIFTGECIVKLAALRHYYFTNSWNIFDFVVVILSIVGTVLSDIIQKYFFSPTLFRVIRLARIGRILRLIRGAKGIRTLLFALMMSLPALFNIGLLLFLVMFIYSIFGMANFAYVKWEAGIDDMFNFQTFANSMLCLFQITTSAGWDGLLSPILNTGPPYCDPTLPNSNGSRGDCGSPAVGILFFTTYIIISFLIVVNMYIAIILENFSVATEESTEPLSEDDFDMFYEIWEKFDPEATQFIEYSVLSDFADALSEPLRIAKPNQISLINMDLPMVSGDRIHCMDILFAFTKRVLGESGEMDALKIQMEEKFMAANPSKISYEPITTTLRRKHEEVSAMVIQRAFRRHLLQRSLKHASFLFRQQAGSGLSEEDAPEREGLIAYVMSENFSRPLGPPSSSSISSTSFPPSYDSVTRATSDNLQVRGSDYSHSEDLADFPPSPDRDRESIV
Cytochrome P450 2C9, sequence (P11712 whole entry): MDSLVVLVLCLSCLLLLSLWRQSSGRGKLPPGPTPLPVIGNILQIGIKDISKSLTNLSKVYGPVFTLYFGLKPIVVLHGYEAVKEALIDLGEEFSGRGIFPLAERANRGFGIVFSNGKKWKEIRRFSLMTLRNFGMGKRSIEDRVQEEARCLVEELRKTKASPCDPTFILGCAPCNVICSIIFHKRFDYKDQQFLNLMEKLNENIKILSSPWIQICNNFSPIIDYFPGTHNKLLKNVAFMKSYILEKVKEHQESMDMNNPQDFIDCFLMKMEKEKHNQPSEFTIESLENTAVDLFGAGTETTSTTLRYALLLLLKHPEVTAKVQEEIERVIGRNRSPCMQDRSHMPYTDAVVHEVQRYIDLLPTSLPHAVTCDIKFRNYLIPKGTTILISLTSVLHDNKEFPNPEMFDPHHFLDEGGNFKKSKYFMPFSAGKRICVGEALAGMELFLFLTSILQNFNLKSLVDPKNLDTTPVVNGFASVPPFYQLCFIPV

With `O=S(=O)(Nc1ccc(CC2CC[C@H]([C@@H](O)c3ccccc3)N2)cc1)c1ccc(-c2nc(-c3ccc(C(F)(F)F)cc3)cs2)cc1` (mixture of isomers) the EC50 ([1]; read-out: EC50) was 1310 nM, the Activity [2] was 104% and the IC50 [3] was 1520 nM. The IC50 [4] was 2790 nM.
For `CC(Cc1ccc(NS(=O)(=O)c2ccc(-c3nc(-c4ccc(C(F)(F)F)cc4)cs3)cc2)cc1)NC(C)[C@H](O)c1ccccc1` (mixture of isomers), the EC50 [1] was “Not Active”.
Compound `O=S(=O)(Nc1ccc(CCNC[C@H](O)c2ccccc2)cc1)c1ccc(-c2nc(-c3ccc(C(F)(F)F)cc3)cs2)cc1` has an EC50 ([1]; read-out: EC50) of 11 nM, an Activity [2] of 95% and an IC50 [3] of 1040 nM. The IC50 [4] was 780 nM.
Work on `O=S(=O)(Nc1ccc(CC2CC[C@@H]([C@@H](O)c3ccccc3)N2)cc1)c1ccc(-c2nc(-c3ccc(C(F)(F)F)cc3)cs2)cc1` (mixture of isomers) yielded an EC50 ([1]; read-out: EC50) of 2030 nM, an Activity [2] of 89% and an IC50 [3] of 1780 nM. It also gave an IC50 [4] of 3530 nM.
For `Nc1ccc(C[C@@H]2CC[C@H]([C@H](O)c3ccccc3)N2)cc1`, the Activity [5] was “Non-toxic” and the Activity [6] was “Non-toxic”.
`O=S(=O)(Nc1ccc(CC2CC[C@H]([C@H](O)c3ccccc3)N2)cc1)c1ccc(-c2nc(-c3ccc(C(F)(F)F)cc3)cs2)cc1` (mixture of isomers) showed an EC50 ([1]; read-out: EC50) of 15 nM, an Activity [2] of 101% and an IC50 [3] of 2930 nM. It also gave an IC50 [4] of 2180 nM.
Work on `O=S(=O)(Nc1ccc(CCNC[C@H](O)c2cccnc2)cc1)c1ccc(-c2nc(-c3ccc(C(F)(F)F)cc3)cs2)cc1` yielded a half-life [7] of 8.1 h, a Vd [8] of 23 L/kg and a t1/2 [9] of 14 h. The Vd [10] was 12 L/kg, the Vd [11] was 6.2 L/kg and the Selectivity ratio [12] was 1000. It also gave a Selectivity ratio [13] of 1000.
For `O=S(=O)(Nc1ccc(C[C@H]2CC[C@H]([C@H](O)c3ccccc3)N2)cc1)c1ccc(-c2nc(-c3ccc(C(F)(F)F)cc3)cs2)cc1`, the EC50 ([1]; read-out: EC50) was 83 nM, the Activity [2] was 76% and the IC50 [3] was 242 nM. The IC50 [4] was 297 nM, the INH [14] was greater than 50 µM and the INH [15] was greater than 50 µM.
Compound `O=S(=O)(Nc1ccc(CC2CC[C@@H]([C@H](O)c3ccccc3)N2)cc1)c1ccc(-c2nc(-c3ccc(C(F)(F)F)cc3)cs2)cc1` (mixture of isomers) has an EC50 ([1]; read-out: EC50) of 81 nM, an Activity [2] of 104% and an IC50 [3] of 2150 nM. For the same compound, the IC50 [4] was 3530 nM.
In the case of `Nc1nc(CC(=O)Nc2ccc(C[C@@H]3CC[C@H]([C@H](O)c4ccccc4)N3)cc2)cs1`, the half-life [7] is reported as 7.7 h, the Vd [8] is reported as 5.8 L/kg and the bioavailability [16] is reported as 12%. It also gave a clearance [17] of 23 mL/min/kg, a half-life [18] of 8.3 h and a Vd [10] of 14 L/kg. For the same compound, the bioavailability [19] was 18%, the clearance [20] was 43.4 mL/min/kg and the half-life [21] was 9.9 h. The Vd [11] was 26.4 L/kg, the bioavailability [22] was 14% and the EC50 ([1]; read-out: EC50) was 0.98 nM. It also gave an Activity [2] of 99%, an IC50 [3] greater than 20000 nM and an IC50 [4] greater than 20000 nM. The INH [14] was greater than 100 µM, the INH [15] was 2.2 µM and the INH [23] was greater than 100 µM. It also gave an INH [24] greater than 100 µM, a solubility [25] greater than 1800 µg/mL and a solubility [26] of 1300 µg/mL (≈ 3.08 mM). The inhibition at 30 µM [27] was 26%, the IC50 [28] was 11200 nM and the remaining at 0.75 h [29] was 23%. It also gave a remaining at 0.75 h [30] of 40%, a remaining at 0.75 h [31] of 13% and a remaining at 0.75 h [32] of 77%. The Activity [33] was “Non-toxic”, the IC50 [34] was greater than 20000 nM and the IC50 [35] was greater than 20000 nM.
With `O=S(=O)(Nc1ccc(C[C@@H]2CC[C@H]([C@H](O)c3ccccc3)N2)cc1)c1ccc(-c2nc(-c3ccc(C(F)(F)F)cc3)cs2)cc1` the EC50 ([1]; read-out: EC50) was 4.1 nM, the Activity [2] was 95% and the IC50 [3] was 2190 nM. For the same compound, the IC50 [4] was 2510 nM, the INH [14] was greater than 50 µM and the INH [15] was greater than 50 µM.
